Reference: ChEMBL document CHEMBL4308829, “Design and Synthesis of Novel Positive Allosteric Modulators of α7 Nicotinic Acetylcholine Receptors with the Ability To Rescue Auditory Gating Deficit in Mice” (J Med Chem, 2018)
Calls of active or inactive are those of the source. The calls are words filed in the database; no cut-off is given here.

Key:
[1] = Ratio of drug level in C57BL/6J mouse brain to plasma at 1 mg/kg, ip after 2 hrs by LC-MS/MS analysis; format: ADME, organism-based; details: read-out: BPR
Method in brief: (§1)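 C57BL/6J mice given 1 mg/kg i.p. from a 0.4 mg/mL solution in 10% DMSO/50% PEG400/40% SBECD. Plasma and brain taken at 0.5, 2 and 8 h. Samples mixed with internal standard in methanol/acetonitrile (1:1), centrifuged and diluted 10x in methanol:water with 0.1% FA, then measured by HPLC-MS-MS. n = 3; ratio is brain over plasma concentration.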

[2] = Tmax in rat at 60 mg/kg, po by LC-MS/MS analysis; format: ADME, organism-based; details: in vivo
Method in brief: (§2)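 Rat plasma stored at -20 °C, spiked with internal standard, protein-precipitated with methanol, centrifuged and filtered before LC-MS/MS. C18 column at 40 °C, acetonitrile/0.1% formic acid (80:20) isocratic at 0.5 mL/min. Positive ESI with MRM m/z 400.0->129.9. Parameters taken per rat by non-compartmental analysis, n = 3.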

[3] = Ratio of drug level in C57BL/6J mouse brain to plasma at 1 mg/kg, ip after 0.5 hrs by LC-MS/MS analysis; format: ADME, organism-based; details: read-out: BPR; method in brief: as §1
Mus musculus [4] = test: Anti-schizophrenic activity in ip dosed C57BL/6J mouse assessed as protection against MK-801-induced auditory gating deficit by measuring reduction in prepulse inhibition impairment at 8 to 16 dB prepulse intensity; format: functional, organism-based
[5] = biological target: T1, Neuronal acetylcholine receptor subunit alpha-7 (Homo sapiens, UniProt P36544); test: (§3) Positive allosteric modulation of human alpha7 nAChR expressed in Xenopus laevis oocytes assessed as increase in acetylcholine-induced channel current at 10 uM at -90 mV holding potential preincubated for 2 mins followed by co-application with acetylcholine for 10 secs by two-electrode voltage clamp method relative to control; format: cell-based
[6] = Half life in rat at 60 mg/kg, po by LC-MS/MS analysis; format: ADME, organism-based; details: in vivo; method in brief: as §2
[7] = Apparent volume of distribution in rat at 3 mg/kg, iv by LC-MS/MS analysis; format: ADME, organism-based; details: in vivo; method in brief: as §2
Mus musculus [8] = test: Anti-schizophrenic activity in C57BL/6J mouse assessed as protection against MK-801-induced auditory gating deficit by measuring prepulse inhibition impairment at 0.1 mg/kg, ip at 8 to 16 dB prepulse intensity (reference value: 11%); format: functional; set-up: scale not given: the % may be the effect or the level left
[9] = Drug uptake in C57BL/6J mouse brain at 1 mg/kg, ip after 2 hrs by LC-MS/MS analysis; format: ADME, organism-based; details: read-out: Drug uptake; method in brief: as §1
[10] = biological target: T1, Neuronal acetylcholine receptor subunit alpha-7; test: as §3, with “current by measuring maximum efficacy of acetylcholine” for “current”, “(reference value: 109 +/- 2%)” for “relative to control”; format: cell-based
[11] = biological target: GABA-A receptor; anion channel (Homo sapiens) (UniProt P14867+P47870+P18507+P28472+P48169+Q99928+Q9UN88+P34903+O00591+O14764+Q8N1C3+P18505+P78334+P47869+P31644+Q16445); test: Positive allosteric modulation of human GABA-A receptor expressed in Xenopus laevis oocytes assessed as increase in GABA-induced channel current 10 uM by two-electrode voltage clamp method; format: cell-based
[12] = AUCinfinity in rat at 3 mg/kg, iv by LC-MS/MS analysis; format: ADME, organism-based; set-up: dose 3 mg/kg, route intravenous, time infinity; details: in vivo; method in brief: as §2
[13] = Clearance in rat at 3 mg/kg, iv by LC-MS/MS analysis; format: ADME, organism-based; details: in vivo; method in brief: as §2
[14] = AUCinfinity in rat at 60 mg/kg, po by LC-MS/MS analysis; format: ADME, organism-based; set-up: dose 60 mg/kg, time infinity, route oral; details: in vivo; method in brief: as §2
[15] = biological target: T1, Neuronal acetylcholine receptor subunit alpha-7; test: Positive allosteric modulation of human alpha7 nAChR expressed in Xenopus laevis oocytes assessed as increase in acetylcholine-induced channel current at -90 mV holding potential preincubated for 2 mins followed by co-application with acetylcholine for 10 secs by two-electrode voltage clamp method; format: cell-based
[16] = biological target: Glutamate NMDA receptor; Grin1/Grin2b (Rattus norvegicus) (UniProt P35439+Q00960); test: Positive allosteric modulation of rat GluN1/GluN2B receptor expressed in Xenopus laevis oocytes assessed as increase in glycine/glutamate-induced channel current 10 uM by two-electrode voltage clamp method; format: cell-based
[17] = Oral bioavailability in rat at 60 mg/kg by LC-MS/MS analysis; format: ADME, organism-based; details: in vivo; method in brief: as §2
[18] = Drug uptake in C57BL/6J mouse brain at 1 mg/kg, ip after 0.5 hrs by LC-MS/MS analysis; format: ADME, organism-based; details: read-out: Drug uptake; method in brief: as §1
[19] = Cmax in rat at 60 mg/kg, po by LC-MS/MS analysis; format: ADME, organism-based; set-up: dose 60 mg/kg, route oral; details: in vivo; method in brief: as §2
[20] = biological target: Neuronal acetylcholine receptor; alpha4/beta2 (Rattus norvegicus) (UniProt P09483+P12390); test: Positive allosteric modulation of rat alpha4beta2 nAChR expressed in Xenopus laevis oocytes assessed as increase in acetylcholine-induced channel current at 10 uM at -90 mV holding potential by two-electrode voltage clamp method; format: cell-based
Method in brief: (§4)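 Rat α3β4 or α4β2 subunit cRNAs (~2 ng total, 1:1) injected into oocytes, which were kept at 16 °C in ND96. Two-electrode voltage clamp at -90 mV, 24-72 h post-injection, in Ringer's containing atropine at room temperature.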

[21] = biological target: T1, Neuronal acetylcholine receptor subunit alpha-7; test: as §3, with “by” for “by co-application with”, “addition in presence of alpha7 nAChR antagonist MLA” for “for 10 secs”; format: cell-based
Mus musculus [22] = test: Anti-schizophrenic activity in C57BL/6J mouse assessed as protection against MK-801-induced auditory gating deficit by measuring prepulse inhibition impairment at 0.3 mg/kg, ip at 8 to 16 dB prepulse intensity (reference value: 11%); format: functional; set-up: scale not given: the % may be the effect or the level left
[23] = Drug uptake in C57BL/6J mouse brain at 1 mg/kg, ip after 8 hrs by LC-MS/MS analysis; format: ADME, organism-based; details: read-out: Drug uptake; method in brief: as §1
[24] = biological target: Neuronal acetylcholine receptor; alpha3/beta4 (Rattus norvegicus) (UniProt P04757+P12392); test: Positive allosteric modulation of rat alpha3beta4 nAChR expressed in Xenopus laevis oocytes assessed as increase in acetylcholine-induced channel current at 10 uM at -90 mV holding potential by two-electrode voltage clamp method; format: cell-based; method in brief: as §4
[25] = Plasma concentration in C57BL/6J mouse at 1 mg/kg, ip after 2 hrs by LC-MS/MS analysis; format: ADME, organism-based; method in brief: as §1
[26] = MRT in rat at 60 mg/kg, po by LC-MS/MS analysis; format: ADME, organism-based; details: in vivo; method in brief: as §2
[27] = Plasma concentration in C57BL/6J mouse at 1 mg/kg, ip after 0.5 hrs by LC-MS/MS analysis; format: ADME, organism-based; method in brief: as §1
[28] = AUClast in rat at 3 mg/kg, iv by LC-MS/MS analysis; format: ADME, organism-based; set-up: dose 3 mg/kg, time 0 - last, route intravenous; details: in vivo; method in brief: as §2
[29] = Plasma concentration in C57BL/6J mouse at 1 mg/kg, ip after 8 hrs by LC-MS/MS analysis; format: ADME, organism-based; method in brief: as §1
[30] = Ratio of drug level in C57BL/6J mouse brain to plasma at 1 mg/kg, ip after 8 hrs by LC-MS/MS analysis; format: ADME, organism-based; details: read-out: BPR; method in brief: as §1
[31] = biological target: T1, Neuronal acetylcholine receptor subunit alpha-7; test: Induction of desensitization of human alpha7 nAChR expressed in Xenopus laevis oocytes assessed as acetylcholine-induced channel desensitization time constant at 10 uM at -90 mV holding potential by two-electrode voltage clamp method (reference value: 5.56 +/- 1.27); format: cell-based

T1 sequence (P36544 whole entry): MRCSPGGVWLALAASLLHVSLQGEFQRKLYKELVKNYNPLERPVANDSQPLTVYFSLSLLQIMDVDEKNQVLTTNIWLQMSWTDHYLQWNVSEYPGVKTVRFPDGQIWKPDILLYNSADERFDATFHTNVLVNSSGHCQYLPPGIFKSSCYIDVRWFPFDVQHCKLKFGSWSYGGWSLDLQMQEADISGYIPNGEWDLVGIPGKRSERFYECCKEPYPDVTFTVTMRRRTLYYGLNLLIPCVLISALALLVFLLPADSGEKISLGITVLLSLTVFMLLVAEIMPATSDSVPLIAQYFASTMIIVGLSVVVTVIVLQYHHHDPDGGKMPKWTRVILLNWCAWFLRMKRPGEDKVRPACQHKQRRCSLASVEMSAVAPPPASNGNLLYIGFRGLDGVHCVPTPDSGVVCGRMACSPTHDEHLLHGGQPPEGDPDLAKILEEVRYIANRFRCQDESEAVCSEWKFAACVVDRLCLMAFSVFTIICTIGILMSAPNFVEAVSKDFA

For `Cc1cccc(Cl)c1-n1cnc2nc(SCc3ccccc3)sc2c1=O`, the Kp at 2 h [1] was 2.7, the Tmax [2] was 1.3 h and the Kp at 0.5 h [3] was 2.5. For the same compound, the Activity (Mus musculus [4]) was “Dose-dependent effect”, the %max [5] was 1630% and the half-life [6] was 7.4 h. It also gave a Vd [7] of 0.069 L/kg, an Activity (Mus musculus [8]) of 22% and a concentration at 2 h [9] of 26.3 ng/g. For the same compound, the Emax [10] was 1540%, the Activity [11] was “inactive” and the AUC(0-inf) [12] was 680 ng·h/mL. For the same compound, the clearance [13] was 5 mL/h/kg, the AUC(0-inf) [14] was 1100 ng·h/mL and the Activity [15] was “Dose-dependent effect”. The Activity [16] was “inactive”, the bioavailability [17] was 8% and the concentration at 0.5 h [18] was 84.7 ng/g. The Cmax [19] was 200 ng/mL, the Activity [20] was “inactive” and the Activity [21] was “inactive”. The Activity (Mus musculus [22]) was 26%, the concentration at 8 h [23] was 3.7 ng/g and the Activity [24] was “inactive”. It also gave a concentration at 2 h [25] of 9.8 ng/mL, an MRT [26] of 9.5 h and a concentration at 0.5 h [27] of 34.3 ng/mL. The AUC(0-t) [28] was 600 ng·h/mL, the concentration at 8 h [29] was 0.9 ng/mL and the Kp at 8 h [30] was 2.3. For the same compound, the Activity [31] was 6.54.
